Activity calls are given as the source filed them. No cut-off for these calls is given here.
Experiments:
[1] = tested on: Streptococcus pyogenes; test: Antimicrobial activity against Streptococcus pyogenes 345/1 assessed as zone of inhibition at 1724 uM incubated overnight at 37 degC; format: functional; settings: read-out: IZ
Method in brief: (§1)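 Pure isolates screened against a panel of five bacteria and one fungus, each at a single concentration within 1639–5230 μM. A commercial antibiotic and antifungal agent were tested in parallel as references. Growth inhibition was recorded as the zone of inhibition.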

[2] = tested on: Escherichia coli; test: Antimicrobial activity against Escherichia coli ATCC 25922 assessed as zone of inhibition at 1724 uM incubated overnight at 37 degC; format: functional; settings: read-out: IZ; method in brief: as §1
[3] = tested on: Staphylococcus aureus; test: Antimicrobial activity against methicillin-resistant Staphylococcus aureus 344/2-32 assessed as zone of inhibition at 1724 uM incubated overnight at 37 degC; format: functional, organism-based
[4] = tested on: Candida albicans; test: Antimicrobial activity against Candida albicans ATCC 10231 assessed as zone of inhibition at 1724 uM incubated overnight at 37 degC; format: functional, organism-based; method in brief: as §1
[5] = tested on: Pseudomonas aeruginosa; test: Antimicrobial activity against Pseudomonas aeruginosa ATCC 27853 assessed as zone of inhibition at 1724 uM incubated overnight at 37 degC; format: functional; settings: read-out: IZ; method in brief: as §1
[6] = tested on: Staphylococcus aureus; test: Antimicrobial activity against Staphylococcus aureus ATCC 25923 assessed as zone of inhibition at 1724 uM incubated overnight at 37 degC; format: functional, organism-based; method in brief: as §1
[7] = tested on: Escherichia coli; test: Antimicrobial activity against Escherichia coli ATCC 25922 assessed as zone of inhibition at 3875 uM incubated overnight at 37 degC; format: functional, organism-based; method in brief: as §1
[8] = tested on: Staphylococcus aureus; test: Antimicrobial activity against Staphylococcus aureus ATCC 25923 assessed as zone of inhibition at 3875 uM incubated overnight at 37 degC; format: functional; settings: read-out: IZ; method in brief: as §1
[9] = tested on: Streptococcus pyogenes; test: Antimicrobial activity against Streptococcus pyogenes 345/1 assessed as zone of inhibition at 3875 uM incubated overnight at 37 degC; format: functional, organism-based
[10] = tested on: Staphylococcus aureus; test: Antimicrobial activity against methicillin-resistant Staphylococcus aureus 344/2-32 assessed as zone of inhibition at 3875 uM incubated overnight at 37 degC; format: functional, organism-based
[11] = tested on: Pseudomonas aeruginosa; test: Antimicrobial activity against Pseudomonas aeruginosa ATCC 27853 assessed as zone of inhibition at 3875 uM incubated overnight at 37 degC; format: functional; settings: read-out: IZ; method in brief: as §1
[12] = tested on: Candida albicans; test: Antimicrobial activity against Candida albicans ATCC 10231 assessed as zone of inhibition at 3875 uM incubated overnight at 37 degC; format: functional, organism-based; method in brief: as §1
[13] = tested on: Candida albicans; test: Antimicrobial activity against Candida albicans ATCC 10231 assessed as zone of inhibition at 3649 uM incubated overnight at 37 degC; format: functional, organism-based; method in brief: as §1
[14] = tested on: Escherichia coli; test: Antimicrobial activity against Escherichia coli ATCC 25922 assessed as zone of inhibition at 3649 uM incubated overnight at 37 degC; format: functional, organism-based; method in brief: as §1
[15] = tested on: Staphylococcus aureus; test: Antimicrobial activity against Staphylococcus aureus ATCC 25923 assessed as zone of inhibition at 3649 uM incubated overnight at 37 degC; format: functional, organism-based; method in brief: as §1
[16] = tested on: Staphylococcus aureus; test: Antimicrobial activity against methicillin-resistant Staphylococcus aureus 344/2-32 assessed as zone of inhibition at 3649 uM incubated overnight at 37 degC; format: functional, organism-based
[17] = tested on: Pseudomonas aeruginosa; test: Antimicrobial activity against Pseudomonas aeruginosa ATCC 27853 assessed as zone of inhibition at 3649 uM incubated overnight at 37 degC; format: functional; settings: read-out: IZ; method in brief: as §1
[18] = tested on: Streptococcus pyogenes; test: Antimicrobial activity against Streptococcus pyogenes 345/1 assessed as zone of inhibition at 3649 uM incubated overnight at 37 degC; format: functional, organism-based
[19] = tested on: Pseudomonas aeruginosa; test: Antimicrobial activity against Pseudomonas aeruginosa ATCC 27853 assessed as zone of inhibition at 2862 uM incubated overnight at 37 degC; format: functional; settings: read-out: IZ; method in brief: as §1
[20] = tested on: Escherichia coli; test: Antimicrobial activity against Escherichia coli ATCC 25922 assessed as zone of inhibition at 2862 uM incubated overnight at 37 degC; format: functional, organism-based; method in brief: as §1
[21] = tested on: Streptococcus pyogenes; test: Antimicrobial activity against Streptococcus pyogenes 345/1 assessed as zone of inhibition at 2862 uM incubated overnight at 37 degC; format: functional; settings: read-out: IZ; method in brief: as §1
[22] = tested on: Staphylococcus aureus; test: Antimicrobial activity against Staphylococcus aureus ATCC 25923 assessed as zone of inhibition at 2862 uM incubated overnight at 37 degC; format: functional; settings: read-out: IZ; method in brief: as §1
[23] = tested on: Staphylococcus aureus; test: Antimicrobial activity against methicillin-resistant Staphylococcus aureus 344/2-32 assessed as zone of inhibition at 2862 uM incubated overnight at 37 degC; format: functional; settings: read-out: IZ
[24] = tested on: Streptococcus pyogenes; test: Antimicrobial activity against Streptococcus pyogenes 345/1 assessed as zone of inhibition at 2211 uM incubated overnight at 37 degC; format: functional; settings: read-out: IZ; method in brief: as §1
[25] = tested on: Staphylococcus aureus; test: Antimicrobial activity against Staphylococcus aureus ATCC 25923 assessed as zone of inhibition at 2211 uM incubated overnight at 37 degC; format: functional; settings: read-out: IZ; method in brief: as §1
[26] = tested on: Pseudomonas aeruginosa; test: Antimicrobial activity against Pseudomonas aeruginosa ATCC 27853 assessed as zone of inhibition at 2211 uM incubated overnight at 37 degC; format: functional, organism-based; method in brief: as §1
[27] = tested on: Staphylococcus aureus; test: Antimicrobial activity against methicillin-resistant Staphylococcus aureus 344/2-32 assessed as zone of inhibition at 2211 uM incubated overnight at 37 degC; format: functional, organism-based
[28] = tested on: Candida albicans; test: Antimicrobial activity against Candida albicans ATCC 10231 assessed as zone of inhibition at 2211 uM incubated overnight at 37 degC; format: functional, organism-based; method in brief: as §1
[29] = tested on: Escherichia coli; test: Antimicrobial activity against Escherichia coli ATCC 25922 assessed as zone of inhibition at 2211 uM incubated overnight at 37 degC; format: functional, organism-based; method in brief: as §1
[30] = tested on: Candida albicans; test: Antimicrobial activity against Candida albicans ATCC 10231 assessed as zone of inhibition at 5230 uM incubated overnight at 37 degC; format: functional, organism-based

In the case of `O=C(/C=C/c1ccc(O)cc1)OC[C@H]1O[C@@H](Oc2cc(O)cc3c2C(=O)CC(c2ccc(O)cc2)O3)[C@H](O)[C@@H](O)[C@@H]1O` (stereo not given in full), the zone of inhibition at 1724 µM [1] is reported as 1 mm, the zone of inhibition at 1724 µM [2] is reported as 1 mm and the “inhibition zone (IZ)” value [3] is reported as “inactive”. For the same compound, the “inhibition zone (IZ)” value [4] was “inactive”, the zone of inhibition at 1724 µM [5] was 10 mm and the “inhibition zone (IZ)” value [6] was “inactive”.

With `O=C1C(=O)c2c(-c3ccccc3)ccc3cccc1c23` the “inhibition zone (IZ)” value [7] was “inactive”, the zone of inhibition at 3875 µM [8] was 2 mm and the “inhibition zone (IZ)” value [9] was “inactive”. For the same compound, the “inhibition zone (IZ)” value [10] was “inactive”, the zone of inhibition at 3875 µM [11] was 1 mm and the “inhibition zone (IZ)” value [12] was “inactive”.

With `O=C1OC(=O)c2c(-c3ccccc3)ccc3cccc1c23` the “inhibition zone (IZ)” value [13] was “inactive”, the “inhibition zone (IZ)” value [14] was “inactive” and the “inhibition zone (IZ)” value [15] was “inactive”. For the same compound, the “inhibition zone (IZ)” value [16] was “inactive”, the zone of inhibition at 3649 µM [17] was 2 mm and the “inhibition zone (IZ)” value [18] was “inactive”.

In the case of `CC1(C)S[C@@H]2[C@H](NC(=O)[C@H](N)c3ccccc3)C(=O)N2[C@H]1C(=O)O` [AMPICILLIN], the zone of inhibition at 2862 µM [19] is reported as 2 mm, the “inhibition zone (IZ)” value [20] is reported as “inactive” and the zone of inhibition at 2862 µM [21] is reported as 20 mm. The zone of inhibition at 2862 µM [22] was 15 mm and the zone of inhibition at 2862 µM [23] was 3 mm.

`Oc1ccc(/C=C/c2cc(O)c3c(-c4cc(O)cc(O)c4)c(-c4ccc(O)cc4)oc3c2)cc1` was tested, and the zone of inhibition at 2211 µM [24] was 1 mm, the zone of inhibition at 2211 µM [25] was 2 mm and the “inhibition zone (IZ)” value [26] was “inactive”. The “inhibition zone (IZ)” value [27] was “inactive”, the “inhibition zone (IZ)” value [28] was “inactive” and the “inhibition zone (IZ)” value [29] was “inactive”.

For `COC(=O)Nc1nc2ccccc2[nH]1`, the “inhibition zone (IZ)” value [30] was “inactive”.
